A short description of experiment [1]: Cytotoxicity against human 518A2 cells after 96 hrs by SRB assay. Type of experiment: functional, cell-based. An outline of the steps:
(§1)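 Monolayer cultures kept in RPMI 1640 with 10% heat-inactivated FBS and penicillin/streptomycin at 37 °C, 5% CO2. Exponentially growing cells were seeded and treated 24 h later with serial dilutions (0–30 µM) for 96 h, with DMSO or DMF at most 0.5% final. Cells were fixed with 10% TCA at 4 °C and stained with 0.4% SRB for about 30 min. Plates were washed with 1% acetic acid and the dye dissolved in 10 mM Tris base. Absorbance was read at 570 nm and survival taken relative to untreated controls. IC50 was estimated from dose–response curves, averaged from at least 5 independent experiments.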

Experiment [2] deals with 8505C. Briefly: Cytotoxicity against human 8505C cells after 96 hrs by SRB assay. Type of experiment: functional, cell-based. An outline of the steps: as §1
On the technique in general: In SRB staining, fixed cells bind dye roughly in proportion to their protein.

A short description of experiment [3]: Cytotoxicity against human A253 cells after 96 hrs by SRB assay. Type of experiment: functional, cell-based. An outline of the steps:
as §1

Another experiment relates to A2780. Briefly: Cytotoxicity against human A2780 cells after 96 hrs by SRB assay. The experiment is classed as functional, cell-based. An outline of the steps: as §1
For another experiment, the system named is A549. Kind of experiment: Cytotoxicity against human A549 cells after 96 hrs by SRB assay. The experiment is classed as functional, cell-based. The method in brief:
as §1

The subject of the next experiment is DLD-1. Kind of experiment: Cytotoxicity against human DLD1 cells after 96 hrs by SRB assay. Type of experiment: functional, cell-based. The method in brief: as §1
For another experiment, the system named is MCF7. Kind of experiment: Cytotoxicity against human MCF7 cells after 96 hrs by SRB assay. The experiment is classed as functional, cell-based. The method in brief:
as §1

A further experiment concerns NIH3T3. Kind of experiment: Cytotoxicity against mouse NIH/3T3 cells after 96 hrs by SRB assay. Type of experiment: cell-based. The method in brief: as §1
The test system of a further experiment is 518A2. Briefly: Induction of apoptosis in human 518A2 cells after 24 to 48 hrs by DNA laddering assay. The experiment is classed as functional, cell-based. An outline of the steps: (§2)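 About 1×10^6 cells were grown in 25 cm2 flasks to 80% and exposed to compound-loaded medium for 24–48 h, with blank medium as control. Cells were collected from the supernatant (300 g, 4 °C), washed in PBS and lysed. Lysates were digested with RNase for 2 h at 37 °C, then with proteinase K for 12 h at 50 °C. DNA was run on agarose gel electrophoresis ([…], 2 h).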

The subject of experiment [4] is 8505C. Briefly: Induction of apoptosis in human 8505C cells after 24 to 48 hrs by DNA laddering assay. The experiment is classed as functional, cell-based. The method in brief:
as §2

A short description of experiment [5]: Cytotoxicity against human WW030272 cells after 96 hrs by SRB assay. The experiment is classed as cell-based. An outline of the steps:
as §1

The subject of experiment [6] is 8505C. Briefly: Induction of apoptosis in human 8505C cells assessed as induction of cell death after 24 to 48 hrs by AO/PI exclusion dye assay. Type of experiment: functional, cell-based. The method in brief: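 About 1×10^6 cells were grown in 25 cm2 flasks to 80% and given compound-loaded medium for 24–48 h, with blank medium as control. Cells were recovered from the supernatant (300 g, 4 °C), washed and resuspended in PBS. They were mixed 1:1 with AO/PI solution and viewed by fluorescence microscopy: green cells were scored as apoptotic, red as necrotic.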

Structures are written as SMILES. Activity calls are given as the source filed them. No cut-off for these calls is given here.

`COC(=O)[C@]12CC[C@@H](C)[C@@](C)(O)[C@H]1C1=CC[C@@H]3[C@@]4(C)C[C@@H](O)[C@H](OC(=O)CCl)C(C)(C)[C@@H]4CC[C@@]3(C)[C@]1(C)CC2`: the IC50 in experiment [1] was 5.5 µmol; in the experiment with 8505C [2], 7.5 µmol; in [3], 4.1 µmol; with A2780, 4.1 µmol; in the experiment on A549, 10 µmol; in the experiment on DLD-1, 6 µmol. The results for the IC50 in the experiment with MCF7 and in the experiment with NIH3T3 were 6.9 µmol and 4.2 µmol, respectively. Moreover, the result with 518A2 and in the experiment on 8505C [4] was Active.
As for `COC(=O)[C@]12CC[C@@H](C)[C@@](C)(O)[C@H]1C1=CC[C@@H]3[C@@]4(C)C[C@@H](O)C(=O)C(C)(C)[C@@H]4CC[C@@]3(C)[C@]1(C)CC2`, the IC50 worked out at 8.9 µmol in experiment [1]; 12.9 µmol with 8505C [2]; 6.8 µmol in [3]; 4.9 µmol in the experiment on A2780; 11.8 µmol in the experiment on A549; 18 µmol with DLD-1. The IC50 in the experiment with MCF7 was 9.4 µmol; in the experiment on NIH3T3 it was 7.7 µmol. Further, the result in the experiment on 518A2 and with 8505C [4] was Active.
In the case of `COC(=O)[C@]12CC[C@@H](C)[C@@](C)(O)[C@H]1C1=CC[C@@H]3[C@@]4(C)C=C(O)C(=O)C(C)(C)[C@@H]4CC[C@@]3(C)[C@]1(C)CC2`, the IC50 in experiment [1] is 17.2 µmol; in the experiment on 8505C [2] it was 25 µmol; in experiment [3] it was > 30 µmol; in the experiment on A2780 it was > 30 µmol; in the experiment with A549, > 30 µmol; in the experiment with DLD-1 it was > 30 µmol. Also, the IC50 was 26 µmol with MCF7 and > 30 µmol in the experiment with NIH3T3. The outcome with 518A2 and in the experiment on 8505C [4] was Active.
Take `CC(=O)O[C@@H]1C[C@]2(C)[C@H]3CC=C4[C@H]5[C@](C(=O)O)(CC[C@@H](C)[C@@]5(C)O)CC[C@@]4(C)[C@]3(C)CC[C@H]2C(C)(C)[C@H]1OC(C)=O`: the IC50 in [1] is > 30 µmol; in the experiment on 8505C [2] it was > 30 µmol; in [3], 27.3 µmol; with A2780, 17.6 µmol; in the experiment with A549, > 30 µmol; with DLD-1 it was > 30 µmol. Moreover, the IC50 in the experiment on MCF7 turned out to be 20.4 µmol; in the experiment with NIH3T3, 32.3 µmol. Also, the outcome in the experiment on 518A2 and in the experiment with 8505C [4] was Active.
With `CC(=O)O[C@@H]1C[C@]2(C)[C@H]3CC=C4[C@H]5[C@](C(=O)O)(CC[C@@H](C)[C@@]5(C)O)CC[C@@]4(C)[C@]3(C)CC[C@H]2C(C)(C)[C@H]1O`, the IC50 was > 30 µmol in experiment [1]; > 30 µmol in the experiment with 8505C [2]; > 30 µmol in experiment [3]; 24.3 µmol in the experiment with A2780; > 30 µmol in the experiment on A549; > 30 µmol in the experiment on DLD-1. For the same molecule, the IC50 with MCF7 was 25.3 µmol; with NIH3T3, > 30 µmol. Also, the result with 518A2 and in the experiment with 8505C [4] was Active.
In the case of `COC(=O)[C@]12CC[C@@H](C)[C@@](C)(O)[C@H]1C1=CC[C@@H]3[C@@]4(C)CC(=O)[C@H](OC(C)=O)C(C)(C)[C@@H]4CC[C@@]3(C)[C@]1(C)CC2`, the IC50 in experiment [1] was 5.6 µmol; in the experiment on 8505C [2], 7 µmol; in experiment [3], 6.7 µmol; in the experiment on A2780 it was 4.4 µmol; in the experiment with A549, 7.8 µmol; in the experiment with DLD-1, 13.5 µmol. In addition, the IC50 worked out at 8.2 µmol in the experiment with MCF7 and 6.7 µmol in the experiment on NIH3T3. In addition, the result in the experiment with 518A2 and in the experiment on 8505C [4] was Active.
On to `COC(=O)[C@]12CC[C@@H](C)[C@@](C)(O)[C@H]1C1=CC[C@@H]3[C@@]4(C)CC(=O)[C@H](O)C(C)(C)[C@@H]4CC[C@@]3(C)[C@]1(C)CC2`, for which the IC50 in [1] is > 30 µmol; in the experiment on 8505C [2], > 30 µmol; with A2780, 17.8 µmol; in the experiment with DLD-1, > 30 µmol; in the experiment on MCF7, 28.7 µmol; in the experiment on NIH3T3, 19.2 µmol. Moreover, the result with 518A2 and in the experiment on 8505C [4] was Active.
As to `COC(=O)[C@]12CC[C@@H](C)[C@@](C)(O)[C@H]1C1=CC[C@@H]3[C@@]4(C)C[C@@H](OC(C)=O)C(=O)C(C)(C)[C@@H]4CC[C@@]3(C)[C@]1(C)CC2`, the IC50 is 28.9 µmol in experiment [1]; > 30 µmol with 8505C [2]; 18.5 µmol in experiment [3]; 9 µmol with A2780; 31.3 µmol in the experiment with A549; 28.2 µmol with DLD-1. For the same molecule, the IC50 worked out at 14.8 µmol in the experiment on MCF7 and 25.1 µmol with NIH3T3. Further, the outcome in the experiment with 518A2 and in the experiment on 8505C [4] was Active.
`CC(=O)O[C@H]1[C@H](O)C[C@]2(C)[C@H]3CC=C4[C@H]5[C@](C(=O)O)(CC[C@@H](C)[C@@]5(C)O)CC[C@@]4(C)[C@]3(C)CC[C@H]2C1(C)C`: the IC50 in experiment [1] is > 30 µmol; in the experiment on 8505C [2], > 30 µmol; in experiment [3] it was > 30 µmol; in the experiment with A2780, 28.1 µmol; in the experiment with A549, > 30 µmol; in the experiment with DLD-1, > 30 µmol. Moreover, the IC50 was 26.2 µmol with MCF7 and > 30 µmol with NIH3T3. In addition, the outcome in the experiment on 518A2 and with 8505C [4] was Active.
Consider `COC(=O)[C@]12CC[C@@H](C)[C@@](C)(O)[C@H]1C1=CC[C@@H]3[C@@]4(C)C[C@@H](O)[C@@H](O)C(C)(C)[C@@H]4CC[C@@]3(C)[C@]1(C)CC2` [EUSCAPHIC ACID METHYL ESTER], for which the IC50 amounted to 27.7 µmol in experiment [1]; 29.3 µmol in the experiment with 8505C [2]; 16.4 µmol in experiment [3]; 12.8 µmol in the experiment on A2780; 30.6 µmol in the experiment with A549; 35.8 µmol in the experiment on DLD-1. Also, the figures for the IC50 (with MCF7; with NIH3T3; in experiment [5]) were 17.8 µmol, > 30 µmol and 23.4 µmol, respectively. In addition, the outcome in the experiment on 518A2 and in the experiment on 8505C [4] was Active.
As for `CC1(C)CC[C@]2(C(=O)O)CC[C@]3(C)C(=CC[C@@H]4[C@@]5(C)C[C@@H](O)[C@H](O)C(C)(C)[C@@H]5CC[C@]43C)[C@@H]2C1`, the outcome in the experiment on 8505C [6] was Active.
As for `COC(=O)[C@]12CC[C@@H](C)[C@@](C)(O)[C@H]1C1=CC[C@@H]3[C@@]4(C)C[C@@H](OC(=O)CCl)[C@H](O)C(C)(C)[C@@H]4CC[C@@]3(C)[C@]1(C)CC2`, the IC50 stood at 4.5 µmol in experiment [1]; 4.6 µmol in the experiment on 8505C [2]; 4.6 µmol in experiment [3]; 2.6 µmol in the experiment on A2780; 9.7 µmol in the experiment on A549; 3.7 µmol in the experiment with DLD-1. Moreover, the IC50 in the experiment with MCF7 was 2.6 µmol; in the experiment with NIH3T3 it was 2.1 µmol. Moreover, the outcome in the experiment with 518A2 and with 8505C [4] was Active.
On to `COC(=O)[C@]12CC[C@@H](C)[C@@](C)(O)[C@H]1C1=CC[C@@H]3[C@@]4(C)C[C@H](O)[C@H](O)C(C)(C)[C@@H]4CC[C@@]3(C)[C@]1(C)CC2`, for which the IC50 in experiment [1] is > 30 µmol; in the experiment on 8505C [2] it was > 30 µmol; in [3], 15.3 µmol; in the experiment on A2780 it was 18.9 µmol; in the experiment with A549 it was > 30 µmol; with DLD-1, > 30 µmol. Besides, the IC50 with MCF7 is 22.6 µmol; in the experiment on NIH3T3 it was > 30 µmol. For the same molecule, the result with 518A2 and in the experiment on 8505C [4] was Active.

Source of the values: ChEMBL document CHEMBL2086359, “Tormentic acid derivatives: synthesis and apoptotic activity” (Eur J Med Chem, 2012).
